Source: ChEMBL document CHEMBL3853263, “Effect of intercalator and Lewis acid-base branched peptide complex formation: boosting affinity towards HIV-1 RRE RNA” (Medchemcomm, 2016)
The source made the active and inactive calls. No cut-off for these calls is given here. Side chains are listed from the residue outwards. Peptide text beside a SMILES is read from it. * marks the point of attachment. X2 = NCCCC[C@H](NC(=O)[C@@H](N)CCCCN)C(=O)N[C@@H](CCCCNC(=O)c1ccc(B(O)O)cc1)C(=O)*; X1 = NCCCC[C@H](N)C(=O)N[C@@H](CCCCNc1c2ccccc2nc2ccccc12)C(=O)*; X3 = NCCCC[C@H](N)C(=O)N[C@@H](CCCCNC(=O)c1ccc(B(O)O)cc1)C(=O)*; Benzoyl(4-B(OH)2) = O=C(c1ccc(B(O)O)cc1)*; Acridin9yl = c1ccc2c(*)c3ccccc3nc2c1

Assays:
[1] = Binding affinity to HIV1 wild type [32P]-labeled RRE-2B RNA after 4 hrs by electrophoretic mobility shift assay; design: species or system Human immunodeficiency virus 1
How it was run: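 5'-³²P RRE-IIB (4 nM in 2x phosphate buffer, pH 7.0) is refolded at 95 °C for 3 min, then rt for 20 min. It is mixed 1:1 with peptide in water (final 0.001–10 µM) for 4 h at rt. Complexes are resolved by 10% native PAGE at 4 °C. Kd is the 50%-binding concentration from a sigmoidal fit of % RNA bound vs log[peptide]. Triplicates.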

[2] = Cytotoxicity against human U87 cells transfected with CD4/CXCR4 assessed as decrease in cell viability up to 100 uM after 24 hrs by MTT assay; type: toxicity, cell-based; conditions: u-87mg atcc
How it was run: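 U87 CXCR4 cells are seeded at 1 x 10⁴/well and incubated overnight at 37 °C in 5% CO₂. They are treated with 100, 50 or 10 µM (final) compound for 24 h. Tetrazolium dye is added for 4 h, then solubilization/stop solution for 1 h. A570 is read and normalized to untreated cells set at 1.0.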

[3] = system: Human immunodeficiency virus 1; test: (§1) Antiviral activity against HIV1 NL4-3 infected in human U87 cells transfected with CD4/CXCR4 assessed as inhibition of viral replication at 100 uM preincubated for 1 hr followed by viral infection for 24 hrs and subsequent compound wash out and addition of additional compound measured at 72 hrs post infection by p24 assay; type: functional, cell-based; conditions: U-87MG ATCC
How it was run: (§2)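 U87-CD4/CXCR4 cells are seeded at 1 x 10⁴/well and left to adhere overnight. Compounds come from 1 mM stocks in water, diluted in RPMI. Cells are pretreated for 1 h, then infected with NL4-3 (CXCR4-tropic) at MOI 0.01 for 24 h. Cells are PBS-washed and given fresh medium with more compound. p24 is quantified in supernatant at 72 h post-infection.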

[4] = system: Human immunodeficiency virus 1; test: as §1, with “10” for “100”, “assay relative to control” for “assay”; type: functional, U-87MG ATCC; conditions: Human immunodeficiency virus 1, NL4-3, U-87 MG; how it was run: as §2
[5] = system: Human immunodeficiency virus 1; test: as §1, with “replication” for “replication at 100 uM”; type: functional, cell-based; conditions: for inhibition: U-87MG ATCC; how it was run: as §2
[6] = system: Human immunodeficiency virus 1; test: as §1, with “40” for “100”, “assay relative to control” for “assay”; type: functional, U-87MG ATCC; conditions: Human immunodeficiency virus 1, NL4-3, U-87 MG; how it was run: as §2
[7] = Cytotoxicity against HIV1 NL4-3 infected human U87 cells transfected with CD4/CXCR4 assessed as decrease in cell viability at 20 to 80 uM after 72 hrs by MTT assay; type: toxicity, cell-based; conditions: u-87mg atcc

Row | Compound | Kd [1] [nM] | Activity [2] | inhibition [3] | inhibition at 10 µM [4] [%] | inhibition [5] | inhibition at 40 µM [6] [%] | Activity [7] | IC50 ([5]; Human immunodeficiency virus 1, NL4-3, U-87 MG) [nM]
1 | CC(C)C[C@H](NC(=O)[C@H](CC(C)C)NC(=O)[C@H](CCCCNC(=O)[C@H](CCCCN)NC(=O)[C@H](CCCCNC(=O)c1ccc(B(O)O)cc1)NC(=O)[C@@H](N)CCCCN)NC(=O)[C@H](CCCCN)NC(=O)[C@H](CCCCNC(=O)c1ccc(B(O)O)cc1)NC(=O)[C@@H](N)CCCCN)C(=O)N[C@@H](CCCCN)C(=O)N[C@@H](Cc1ccc(O)cc1)C(N)=O (H-KK(Benzoyl(4-B(OH)2))KK([Lys-X3])LLKY-NH2) | 660 | Non-Toxic |  |  |  |  |  | 
2 | CC(C)C[C@H](NC(=O)[C@H](CCCCNC(=O)[C@H](CCCCN)NC(=O)[C@H](CC(C)C)NC(=O)[C@@H](N)CCCCN)NC(=O)[C@H](CCCCN)NC(=O)[C@H](CC(C)C)NC(=O)[C@@H](N)CCCCN)C(=O)N[C@@H](CCCCN)C(=O)N[C@@H](CCCCNC(=O)c1ccc(B(O)O)cc1)C(=O)N[C@@H](Cc1ccc(O)cc1)C(N)=O (H-KLKK([Lys-Leu-Lys])LKK(Benzoyl(4-B(OH)2))Y-NH2) | 300 | Non-Toxic |  |  |  |  |  | 
3 | CC(C)C[C@H](NC(=O)[C@H](CCCCN)NC(=O)[C@@H](N)CCCCN)C(=O)NCCCC[C@H](NC(=O)[C@H](CC(C)C)NC(=O)[C@H](CCCCN)NC(=O)[C@@H](N)CCCCN)C(=O)N[C@@H](CCCCN)C(=O)N[C@@H](CCCCNC(=O)c1ccc(B(O)O)cc1)C(=O)N[C@@H](CCCCNC(=O)c1ccc(B(O)O)cc1)C(=O)N[C@@H](Cc1ccc(O)cc1)C(N)=O (H-KKLK([Leu-Lys-Lys])KK(Benzoyl(4-B(OH)2))K(Benzoyl(4-B(OH)2))Y-NH2) | 170 | Non-Toxic |  |  |  |  |  | 
4 | CC(C)C[C@H](NC(=O)[C@@H](N)CC(C)C)C(=O)N[C@@H](CCCCN)C(=O)NCCCC[C@H](NC(=O)[C@H](CCCCN)NC(=O)[C@H](CC(C)C)NC(=O)[C@@H](N)CC(C)C)C(=O)N[C@@H](CCCCN)C(=O)N[C@@H](CCCCNC(=O)c1ccc(B(O)O)cc1)C(=O)N[C@@H](CCCCN)C(=O)N[C@@H](Cc1ccc(O)cc1)C(N)=O (H-LLKK([Lys-Leu-Leu])KK(Benzoyl(4-B(OH)2))KY-NH2) | 210 | Non-Toxic |  |  |  |  |  | 
5 | CC(C)C[C@H](NC(=O)[C@H](CCCCN)NC(=O)[C@@H](N)CCCCN)C(=O)NCCCC[C@H](NC(=O)[C@H](CC(C)C)NC(=O)[C@H](CCCCN)NC(=O)[C@@H](N)CCCCN)C(=O)N[C@@H](CC(C)C)C(=O)N[C@@H](CCCCN)C(=O)N[C@@H](CCCCNC(=O)c1ccc(B(O)O)cc1)C(=O)N[C@@H](Cc1ccc(O)cc1)C(N)=O (H-KKLK([Leu-Lys-Lys])LKK(Benzoyl(4-B(OH)2))Y-NH2) | 330 | Non-Toxic |  |  |  |  |  | 
6 | CC(C)C[C@H](NC(=O)[C@H](CCCCNC(=O)c1ccc(B(O)O)cc1)NC(=O)[C@H](CC(C)C)NC(=O)[C@H](CCCCNC(=O)[C@H](CCCCN)NC(=O)[C@H](CCCCN)NC(=O)[C@@H](N)CCCCN)NC(=O)[C@H](CCCCN)NC(=O)[C@H](CCCCN)NC(=O)[C@@H](N)CCCCN)C(=O)N[C@@H](Cc1ccc(O)cc1)C(N)=O (H-KKKK([Lys-Lys-Lys])LK(Benzoyl(4-B(OH)2))LY-NH2) | 130 | Non-Toxic |  |  |  |  |  | 
7 | CC(C)C[C@H](NC(=O)[C@H](CCCCNc1c2ccccc2nc2ccccc12)NC(=O)[C@H](CCCCNC(=O)[C@H](CCCCN)NC(=O)[C@H](CCCCN)NC(=O)[C@@H](N)CCCCN)NC(=O)[C@H](CCCCN)NC(=O)[C@H](CCCCN)NC(=O)[C@@H](N)CCCCN)C(=O)N[C@@H](CCCCN)C(=O)N[C@@H](Cc1ccc(O)cc1)C(N)=O (H-KKKK([Lys-Lys-Lys])K(Acridin9yl)LKY-NH2) | 140 | Non-Toxic | Active |  |  |  |  | 
8 | CC(C)C[C@H](NC(=O)[C@@H](N)CCCCN)C(=O)N[C@@H](CCCCN)C(=O)NCCCC[C@H](NC(=O)[C@H](CCCCN)NC(=O)[C@H](CC(C)C)NC(=O)[C@@H](N)CCCCN)C(=O)N[C@@H](CCCCN)C(=O)N[C@@H](CCCCN)C(=O)N[C@@H](CCCCNC(=O)c1ccc(B(O)O)cc1)C(=O)N[C@@H](Cc1ccc(O)cc1)C(N)=O (H-KLKK([Lys-Leu-Lys])KKK(Benzoyl(4-B(OH)2))Y-NH2) | 1430 | Non-Toxic |  | 40 |  |  |  | 
9 | NCCCC[C@H](NC(=O)[C@H](CCCCN)NC(=O)[C@@H](N)CCCCN)C(=O)NCCCC[C@H](NC(=O)[C@H](CCCCN)NC(=O)[C@H](CCCCN)NC(=O)[C@@H](N)CCCCN)C(=O)N[C@@H](CCCCNc1c2ccccc2nc2ccccc12)C(=O)N[C@@H](CCCCNc1c2ccccc2nc2ccccc12)C(=O)N[C@@H](CCCCN)C(=O)N[C@@H](Cc1ccc(O)cc1)C(N)=O (H-KKKK([Lys-Lys-Lys])K(Acridin9yl)K(Acridin9yl)KY-NH2) |  | Non-Toxic | Active |  | Dose-dependent effect | 90 | Non-Toxic | 
10 | CC(C)C[C@H](NC(=O)[C@H](CCCCN)NC(=O)[C@H](CCCCNC(=O)[C@H](CCCCN)NC(=O)[C@H](CCCCNc1c2ccccc2nc2ccccc12)NC(=O)[C@@H](N)CCCCN)NC(=O)[C@H](CCCCN)NC(=O)[C@H](CCCCNc1c2ccccc2nc2ccccc12)NC(=O)[C@@H](N)CCCCN)C(=O)N[C@@H](CCCCNC(=O)c1ccc(B(O)O)cc1)C(=O)N[C@@H](Cc1ccc(O)cc1)C(N)=O (H-KK(Acridin9yl)KK([Lys-X1])KLK(Benzoyl(4-B(OH)2))Y-NH2) | 70 | Dose-dependent effect | Active | 60 | Dose-dependent effect | 90 | Non-Toxic | 7300
11 | CC(C)C[C@H](NC(=O)[C@H](CCCCNC(=O)[C@H](CCCCN)NC(=O)[C@H](CCCCN)NC(=O)[C@@H](N)CCCCN)NC(=O)[C@H](CCCCN)NC(=O)[C@H](CCCCN)NC(=O)[C@@H](N)CCCCN)C(=O)N[C@@H](CCCCNC(=O)c1ccc(B(O)O)cc1)C(=O)N[C@@H](CCCCNC(=O)c1ccc(B(O)O)cc1)C(=O)N[C@@H](Cc1ccc(O)cc1)C(N)=O (H-KKKK([Lys-Lys-Lys])LK(Benzoyl(4-B(OH)2))K(Benzoyl(4-B(OH)2))Y-NH2) | 280 | Non-Toxic | Active |  |  |  | Non-Toxic | 
12 | CC(C)C[C@H](NC(=O)[C@H](CCCCN)NC(=O)[C@H](CCCCNC(=O)[C@H](CCCCN)NC(=O)[C@H](CCCCN)NC(=O)[C@@H](N)CCCCN)NC(=O)[C@H](CCCCN)NC(=O)[C@H](CCCCN)NC(=O)[C@@H](N)CCCCN)C(=O)N[C@@H](CCCCNc1c2ccccc2nc2ccccc12)C(=O)N[C@@H](Cc1ccc(O)cc1)C(N)=O (H-KKKK([Lys-Lys-Lys])KLK(Acridin9yl)Y-NH2) | 20 | Non-Toxic | Active |  |  |  | Non-Toxic | 
13 | CC(C)C[C@H](NC(=O)[C@H](CCCCN)NC(=O)[C@H](CCCCNC(=O)[C@H](CCCCNC(=O)c1ccc(B(O)O)cc1)NC(=O)[C@H](CCCCN)NC(=O)[C@@H](N)CCCCN)NC(=O)[C@H](CCCCNC(=O)c1ccc(B(O)O)cc1)NC(=O)[C@H](CCCCN)NC(=O)[C@@H](N)CCCCN)C(=O)N[C@@H](CCCCNC(=O)c1ccc(B(O)O)cc1)C(=O)N[C@@H](Cc1ccc(O)cc1)C(N)=O (H-KKK(Benzoyl(4-B(OH)2))K(X2)KLK(Benzoyl(4-B(OH)2))Y-NH2) | 120 | Non-Toxic |  |  |  |  |  | 
